Rows were chosen to be rich in hits. Some 2.3% of all compounds tested hit in one or more screens of this group.
TRPC4 block = inhibitors of mouse TRPC4 channel, primary screen, Fluo4 calcium, HEK293 TRPC4beta/mu-opioid cells. DAMGO-evoked Fluo4 calcium flux; hits give low values. B-score at 10 µM. 300,000 compounds, 0.39% hits. AID 2247, 2010;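 active means B-score over 3 SD under the library average, no early fluorescence shift, positive overall ratio signal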
Target sequence (Q9QUQ5 whole entry, looked up): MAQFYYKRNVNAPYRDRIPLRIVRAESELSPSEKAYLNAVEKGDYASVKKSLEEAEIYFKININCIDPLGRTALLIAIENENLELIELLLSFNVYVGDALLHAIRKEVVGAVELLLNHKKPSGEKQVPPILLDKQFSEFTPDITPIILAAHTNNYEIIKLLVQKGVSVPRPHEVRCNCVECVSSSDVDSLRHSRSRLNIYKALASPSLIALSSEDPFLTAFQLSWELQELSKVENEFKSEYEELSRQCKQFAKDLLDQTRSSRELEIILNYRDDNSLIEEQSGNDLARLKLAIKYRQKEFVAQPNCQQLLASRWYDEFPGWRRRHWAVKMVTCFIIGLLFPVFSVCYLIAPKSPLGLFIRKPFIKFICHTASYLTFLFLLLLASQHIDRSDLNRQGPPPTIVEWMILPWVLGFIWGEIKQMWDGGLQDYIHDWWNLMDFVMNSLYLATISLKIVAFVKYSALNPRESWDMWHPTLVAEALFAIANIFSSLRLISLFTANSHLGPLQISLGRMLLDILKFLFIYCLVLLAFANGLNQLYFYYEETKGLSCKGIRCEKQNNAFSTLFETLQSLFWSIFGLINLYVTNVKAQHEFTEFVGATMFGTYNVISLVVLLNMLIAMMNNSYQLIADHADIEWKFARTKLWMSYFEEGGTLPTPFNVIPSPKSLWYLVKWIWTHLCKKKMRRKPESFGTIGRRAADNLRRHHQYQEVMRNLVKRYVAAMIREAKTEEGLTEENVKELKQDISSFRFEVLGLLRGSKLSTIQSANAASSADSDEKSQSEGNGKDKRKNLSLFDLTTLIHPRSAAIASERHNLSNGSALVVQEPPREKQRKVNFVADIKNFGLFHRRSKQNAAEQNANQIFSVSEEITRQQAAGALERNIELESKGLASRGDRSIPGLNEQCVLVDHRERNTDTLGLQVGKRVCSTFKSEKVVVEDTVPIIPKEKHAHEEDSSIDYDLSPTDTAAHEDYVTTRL
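Assay system – HEK293 line stably carrying TRPC4beta and mu-opioid receptor · Doses – single dose · Detection – Fluo4 calcium-dye fluorescence, kinetic read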
TRPC6 act = mouse TRPC6 channel activators, primary screen, cell-based, HEK293, membrane potential dye; HEK293-TRPC6 membrane potential dye fluorescence; hits give high values; B-score at 10 µM; 310,000 compounds, 0.13% hits;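 active means B-score of the integrated fluorescence ratio above library mean plus 3 SD, and starting fluorescence ratio within library mean plus 5 SD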;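 further: higher score means more depolarization so channel activation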
TRPC6 inh = mouse TRPC6 channel inhibitors, primary screen, cell-based, HEK293, membrane potential dye; 310,000 compounds, 1.1% hits; B-score at 10 µM; Short transient receptor potential channel 6 (Mus musculus), Q61143; AID 2553, 2010; ACh-evoked depolarization; hits give low values;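 active means B-score under library mean minus 3 SD, initial fluorescence not abnormally high, positive integrated signal ratio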;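 further: B-score derived from integrated fluorescence ratio over the kinetic read; more negative B-score means stronger inhibition of depolarization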
TRPC4 PAM = positive allosteric modulators of TRPC4, primary screen, cell-based, mouse TRPC4beta, HEK293 mu-opioid, Fluo-4 calcium | DAMGO EC20, Fluo-4 Ca2+ flux; hits give high values | B-score at 10 µM | 310,000 compounds, 0.42% hits;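 active means B-score of calcium response area above 5 SD of library B-scores, with initial fluorescence ratio within 5 SD of library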;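 further: B-score of integrated fluorescence ratio over time as area under calcium response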
TRPC4 act = activators of mouse TRPC4 channel, primary screen, Fluo4 calcium, HEK293 TRPC4beta/mu-opioid cells | B-score at 10 µM | 310,000 compounds, 0.49% hits | Short transient receptor potential channel 4 (Mus musculus), Q9QUQ5 | AID 2237, 2010 | Fluo4 calcium fluorescence; hits give high values;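 active means B-score above 5 SD of library B-scores, and initial fluorescence ratio not above library mean plus 5 SD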;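 further: positive B-score marks a calcium rise read as TRPC4 activation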
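Incubation: 45 min room-temperature Fluo4 loading, 110 s read / System: HEK293 cells stably co-expressing mouse TRPC4beta and mu-opioid receptor / Signal: Fluo4 fluorescence, kinetic / Control set: buffer (low) and maximal DAMGO (high) / Measure: integrated baseline-normalised fluorescence ratio, converted to per-well B score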
HEK293 TRPC6 ctr = parental HEK293 membrane potential modulation, confirmation, counter-screen for TRPC6 modulator project, cell-based | AID 488924, 2010 | 2,400 compounds, 51% hits | membrane potential dye fluorescence | shares compounds with TRPC6 inh | membrane potential signal change, % at 10 µM;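 active means membrane potential signal moves up or down beyond 5 SD from buffer-only wells, on both duplicate plates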
HEK293 MPD ctr 2 = parental HEK293 nonspecific activity of TRPC6 modulators, second screen | shares compounds with TRPC6 inh | membrane potential dye fluorescence; after compound, maximal acetylcholine stimulation | inhibition, % at 10 µM | 2,400 compounds, 14% hits;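 active means membrane potential signal drops by more than 5 SD from the mean control signal, in both duplicate plates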;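 further: plate controls were acetylcholine ECmax control wells for no effect and buffer only wells for full effect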
TRPC4/MOR mod = TRPC4 modulation by TRPC6 hit compounds, confirmation, selectivity assay for TRPC6 modulator project, cell-based, HEK293 TRPC4/mu-opioid, membrane potential dye, mouse. AID 488927, 2010. shares compounds with TRPC6 inh. percent change from control (negative = decrease, positive = increase), % at 10 µM. membrane potential fluorescence. 2,400 compounds, 69% hits;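 active means membrane potential signal moved up or down beyond 5 SD of buffer control wells, in both duplicate plates, actives on both sides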;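 further: plate controls were assay buffer wells for no effect and DAMGO maximal-effect wells for full effect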
TRPC4/MOR inh 2 = second selectivity test of TRPC6 modulators against mouse TRPC4. shares compounds with TRPC6 inh. inhibition, % at 10 µM. 2,400 compounds, 55% hits. HEK293 TRPC4/mu-opioid, membrane potential dye fluorescence; stimulated with maximal-effect DAMGO;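 active means drop in membrane potential signal beyond 5 SD of the control wells in both duplicate plates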;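 further: TRPC4 counter screen for TRPC6 hits run under conditions tuned for TRPC6 not TRPC4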
TRPC6 block conf = mouse TRPC6 channel inhibitors, confirmation, HEK293 cells, membrane potential dye, duplicate. inhibition, % at 10 µM. AID 488960, 2010. ACh-evoked depolarization. shares compounds with TRPC6 inh. 3,300 compounds, 43% hits;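 active means fluorescence ratio falls more than 5 SD below the full-stimulation control mean, in both duplicate runs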;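 further: integrated fluorescence ratio of peak minus minimum over baseline after agonist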
TRPC6 act conf = mouse TRPC6 channel activators, confirmation, HEK293 cells, membrane potential dye, duplicate | shares compounds with TRPC6 inh | activation, % at 10 µM | AID 488961, 2010 | HEK293-TRPC6 membrane potential dye fluorescence, FDSS | 2,800 compounds, 11% hits;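 active means ratio signal rise beyond 5 SD above unstimulated control wells' mean, seen in both duplicate runs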;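 further: plate controls were buffer EC0 wells for no effect and acetylcholine ECmax response for full effect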
Active calls of the source: *.

For c1cnc2ccc(C(c3nnnn3C3CCCC3)N3CCSCC3)cc2c1 (stereo not given) the results were TRPC4 block inactive, TRPC6 act 19.3*, TRPC6 inh -6.24*, TRPC4 PAM inactive, TRPC4 act inactive, HEK293 TRPC6 ctr 120.0%*, HEK293 MPD ctr 2 inactive, TRPC4/MOR mod 31.5%*, TRPC4/MOR inh 2 inactive, TRPC6 block conf 98.0%* and TRPC6 act conf 147.5%*.
CC(=O)c1ccc(OCCCC(=O)Nc2cc(Cl)ccc2-n2cncn2)cc1 was read as TRPC4 block inactive, TRPC6 act inactive, TRPC6 inh inactive, TRPC4 PAM inactive and TRPC4 act inactive.
Cc1ccc(CN2C(=O)CSc3ccc(C(=O)NCCN4CCOCC4)cc32)cc1 was read as TRPC4 block inactive, TRPC6 act inactive, TRPC6 inh inactive, TRPC4 PAM inactive and TRPC4 act inactive.
For NCCNc1cc(N2CCCC2)ccc1[N+](=O)[O-] the results were TRPC4 block inactive, TRPC6 act inactive, TRPC6 inh -6.33*, TRPC4 PAM inactive, TRPC4 act inactive, HEK293 TRPC6 ctr -164.5%*, HEK293 MPD ctr 2 inactive, TRPC4/MOR mod -31.0%*, TRPC4/MOR inh 2 70.0%*, TRPC6 block conf 58.0%* and TRPC6 act conf inactive.
Screening CCOC(=O)C1=C(C)N=c2s/c(=C/c3ccc(OCC(=O)O)cc3)c(=O)n2C1c1ccc(OC)cc1OC (stereo not given) returned TRPC4 block inactive, TRPC6 act 15.8*, TRPC6 inh inactive, TRPC4 PAM inactive, TRPC4 act inactive, HEK293 TRPC6 ctr active, HEK293 MPD ctr 2 inactive, TRPC4/MOR mod 62.0%*, TRPC4/MOR inh 2 inactive, TRPC6 block conf inactive and TRPC6 act conf 131.5%*.
Screening O=C(NCCN1CCCC1)c1ccc2c(c1)N(Cc1cccc(Cl)c1)C(=O)c1ccccc1S2(=O)=O returned TRPC4 block inactive, TRPC6 act inactive, TRPC6 inh inactive, TRPC4 PAM inactive and TRPC4 act inactive.
Screening COc1cccc2c3c(c(C)nc12)CC(C)O3 (stereo not given) returned TRPC4 block inactive, TRPC6 act inactive, TRPC6 inh -6.15*, TRPC4 PAM inactive, TRPC4 act inactive, HEK293 TRPC6 ctr -145.5%*, HEK293 MPD ctr 2 inactive, TRPC4/MOR mod -17.5%*, TRPC4/MOR inh 2 41.0%*, TRPC6 block conf inactive and TRPC6 act conf inactive.
O=C1CCCC(O)=C1C=NCc1ccccc1 was read as TRPC4 block inactive, TRPC6 act inactive, TRPC6 inh inactive, TRPC4 PAM inactive and TRPC4 act inactive.
For CCOC(=O)c1c(C)n(C)c2ccc(OC)c(NC(=O)CN3CCN(Cc4ccccc4)CC3)c12 the results were TRPC4 block inactive, TRPC6 act inactive, TRPC6 inh -5.66*, TRPC4 PAM inactive, TRPC4 act inactive, HEK293 TRPC6 ctr inactive, HEK293 MPD ctr 2 inactive, TRPC4/MOR mod 8.5%*, TRPC4/MOR inh 2 39.0%*, TRPC6 block conf inactive and TRPC6 act conf inactive.
Screening COc1ccc2c(c1)c(C(=O)CN1CCN(c3ccccc3)CC1)c(C)n2C returned TRPC4 block inactive, TRPC6 act inactive, TRPC6 inh inactive, TRPC4 PAM inactive and TRPC4 act inactive.
Fc1ccc(C(CCNCc2ccccn2)c2ccc(Cl)cc2)cc1 (stereo not given) was read as TRPC4 block inactive, TRPC6 act inactive, TRPC6 inh -5.19*, TRPC4 PAM inactive, TRPC4 act inactive, HEK293 TRPC6 ctr 188.5%*, HEK293 MPD ctr 2 inactive, TRPC4/MOR mod 31.0%*, TRPC4/MOR inh 2 74.0%* and TRPC6 block conf inactive.
`Cc1cccc(C(=O)N2CCc3ccccc3C2)c1[N+](=O)[O-]` gave TRPC4 block inactive, TRPC6 act inactive, TRPC6 inh -5.31*, TRPC4 PAM inactive, TRPC4 act inactive, HEK293 TRPC6 ctr inactive, HEK293 MPD ctr 2 inactive, TRPC4/MOR mod 15.5%*, TRPC4/MOR inh 2 inactive, TRPC6 block conf inactive and TRPC6 act conf inactive.
`C/C(=N\Nc1nc(N2CCCCC2)nc(N2CCOCC2)n1)c1ccccc1O` gave TRPC4 block inactive, TRPC6 act inactive, TRPC6 inh inactive, TRPC4 PAM inactive and TRPC4 act inactive.
`COc1ccc(-n2c(-c3ccc(Br)cc3)c[n+]3c2SC(C)C3)cc1` (stereo not given) gave TRPC4 block inactive, TRPC6 act inactive, TRPC6 inh -5.91*, TRPC4 PAM inactive, TRPC4 act inactive, HEK293 TRPC6 ctr -142.5%*, HEK293 MPD ctr 2 79.5%*, TRPC4/MOR mod -21.0%*, TRPC4/MOR inh 2 42.0%*, TRPC6 block conf 47.5%* and TRPC6 act conf inactive.
`Cc1[nH]n(-c2ccccc2)c(=O)c1/C=N/NC(=O)c1ccc(O)cc1O` gave TRPC4 block inactive, TRPC6 act inactive, TRPC6 inh inactive, TRPC4 PAM inactive and TRPC4 act inactive.
Screening CC1CCN(CC(=O)Nc2ccc(Br)cc2[N+](=O)[O-])CC1 returned TRPC4 block inactive, TRPC6 act inactive, TRPC6 inh inactive, TRPC4 PAM inactive and TRPC4 act inactive.

Screening data from PubChem BioAssay.
